Source: PubChem BioAssay (The Scripps Research Institute Molecular Screening Center)
TDP2 absorb: blocks human TDP2 phosphodiesterase activity | AID 720702 | 370,000 compounds, 0.34% hits | inhibition, % at 12.8 µM | recombinant TDP2, T5PNP hydrolysis, p-nitrophenol absorbance 415 nm;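 active means inhibition above the mean of all tested compounds plus 3 SD, set per campaign, cut at about 25% in these data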;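 further: 0% = DMSO with enzyme and 100% = buffer with substrate but no TDP2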
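System: recombinant human TDP2 / Amount: 120 nM TDP2 per well / Also added: 5 mM T5PNP chromogenic substrate / Doses: 12.8 µM single point, 1% DMSO / Incubation: 2 h at 37 °C / Detection: p-Nitrophenol epi absorbance / Evaluation: % inhibition relative to enzyme-containing and enzyme-free wells / Repeats: singlicate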
Rin1-Abl PPI inh: inhibitors of human Rin1-Abl protein interaction. P00519+Q13671. TR-FRET Rin1/Abl binding, biochemical. inhibition, % at 7.35 µM. 360,000 compounds, 0.4% hits; in the data active means inhibition above about 5%, passing the limit was not always enough
MBD2 DNA inh: blocks human MBD2 binding to methylated DNA; Q9UBB5; TR-FRET, MBD2 binding to methylated oligonucleotide; inhibition, % at 4.4 µM; 370,000 compounds, 0.31% hits; AID 686964; in the data active means inhibition above about 13%
Target sequence (Q9UBB5 whole entry, looked up): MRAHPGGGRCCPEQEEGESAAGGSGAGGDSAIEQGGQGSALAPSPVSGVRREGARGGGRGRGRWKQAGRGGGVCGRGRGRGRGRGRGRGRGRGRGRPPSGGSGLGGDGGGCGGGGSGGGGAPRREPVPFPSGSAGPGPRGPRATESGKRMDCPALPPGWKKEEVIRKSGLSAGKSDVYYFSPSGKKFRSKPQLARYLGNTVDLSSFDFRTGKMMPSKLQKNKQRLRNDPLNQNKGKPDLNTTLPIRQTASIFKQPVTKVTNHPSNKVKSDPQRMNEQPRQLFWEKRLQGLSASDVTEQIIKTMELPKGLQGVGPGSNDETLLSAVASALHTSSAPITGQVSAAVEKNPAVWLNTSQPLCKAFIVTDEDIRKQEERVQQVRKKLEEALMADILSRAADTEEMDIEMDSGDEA
LEDGF integ inh: blocks HIV-1 LEDGF/p75-dependent DNA integration. AID 743269. inhibition, % at 3.7 µM. 370,000 compounds, 0.64% hits. TR-FRET IN-LEDGF/p75 DNA integration, Eu/Cy5;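 active means inhibition above the screen-wide mean plus 3 SD, cut at about 13% in these data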;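 further: signal is the Cy5 over europium emission ratio at 671 and 618 nm; 0% = plate median of compound wells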
UHRF1 MBD2 ctr: UHRF1 methyl-DNA binding inhibition | Q96T88 | UHRF1 binding to methylated oligo, TR-FRET | inhibition, % at 4.4 µM | 370,000 compounds, 0.75% hits; in the data active means inhibition above about 21%;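 further: UHRF1 SRA domain binding a hemimethylated CpG hairpin DNA probe; 0% = median of test compound wells and 100% = reference inhibitor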
* hit, by the source's call; x = no result given. Compounds with a hit are over-represented: about 1.9% of the library has one in this group of screens.

SMILES | TDP2 absorb | Rin1-Abl PPI inh | MBD2 DNA inh | LEDGF integ inh | UHRF1 MBD2 ctr
COc1cc(C2C=C(c3cccs3)Nc3ncnn32)cc(OC)c1OC (configuration not stated) | x | -11 | x | x | x
COc1cccc(CN2CC(C(=O)NCCCn3cccn3)CCC2=O)c1 (configuration not stated) | 6 | 1 | 1 | 1 | 1
Cc1ccc(C2N(c3ccccc3)C(=O)N3CCCN23)cc1 (configuration not stated) | -5 | 0 | 0 | -1 | 11
COC(=O)CN1CCN(C(=O)c2csc(-c3ccccc3)n2)CC1 | 9 | x | 0 | 3 | 0
Cc1ccc(S(=O)(=O)N2CCCC(C(=O)Nc3c(C)n(C)n(-c4ccccc4)c3=O)C2)cc1 (configuration not stated) | 0 | x | -1 | 3 | -1
CC(C)c1ccc(CN2CC(C(=O)Nc3ccccc3)CC2=O)cc1 (configuration not stated) | -5 | 5 | -1 | 0 | 27*
COCCNC(=O)C(c1ccc(C)o1)N(C(=O)Cn1nnc2ccccc21)c1ccccc1 (configuration not stated) | -3 | 0 | 2 | -4 | 4
CCC[C@@H](/C=C/C(=O)OC(C)(C)C)Sc1ccc(N)cc1 | 4 | x | 0 | -4 | -2
COC(=O)[C@]12C[C@H](CC(=O)NCC3CCCCC3)C(=O)N(CCc3ccc(OC)c(OC)c3)C1=C[C@H](C(C)C)O[C@@H]2C1CC1 | 6 | x | 5 | 5 | 1
CCCCn1c(N)c(N(CCOC)C(=O)CSCc2ccccc2C)c(=O)[nH]c1=O | 8 | 3 | 13 | 7 | 33*
CCN(CCCn1c(=S)[nH]c2ncccc2c1=O)c1ccccc1 | -7 | 4 | 2 | 2 | 2
COc1ccc(CCNC(=O)c2cc3c(=O)n4ccccc4nc3n(CCCN3CCOCC3)c2=N)cc1 | -20 | -3 | -4 | 0 | 24*
Cc1cc(C(=O)OCC(=O)N2CCC(C)CC2)c2ccccc2n1 | -4 | 0 | -2 | 35* | 2
O=S(=O)(c1ccc(S(=O)(=O)N2CCCC2)cc1)N1CCCCCC1 | -2 | 5 | 0 | 1 | 3
CCOC(=O)[C@@]12CN(C(=O)OC(C)(C)C)CC=C1N(Cc1ccc(OC)cc1)C(=O)[C@H]2CC(=O)NCc1cccc(C(F)(F)F)c1 | 1 | x | 2 | 4 | -1
COc1ccccc1C(=O)COC(=O)c1ccc(N(C)C)cc1 | -3 | 1 | 3 | 1 | 100*
Cc1cc(-c2csc(NC(=O)c3cc4ccccc4o3)n2)c(C)n1C | -10 | -2 | 0 | 14* | 4
O=C1CCC[C@H]2C[C@H](NCc3cccc(Cl)c3)CC[C@]23CCCN13 | 5 | x | -2 | 2 | -3
CCC[C@H]1[C@@H](OC(=O)NCc2cccc(Cl)c2)CC[C@@]23CCCN2C(=O)CCC[C@@H]13 | -3 | x | -1 | 4 | -4
COc1ccc(OCc2cn(CC(=O)c3ccc(O)cc3)nn2)cc1 | 11 | -1 | 12 | 6 | 22*
CC(=O)C(Cc1ccccc1)NC(=O)COC(=O)c1ccc(-n2cnnn2)cc1 (configuration not stated) | -8 | 1 | 5 | 0 | 0
O=S(=O)(N[C@@H]1CCCC[C@@H]1N1CCOCC1)c1ccc(Cl)cc1 | 3 | x | 2 | 0 | -2
Clc1cccc(Cc2c(C3CCCCC3)nc3c4ccccc4ccn23)c1 | 7 | x | 3 | 6 | 24*
O=C1Nc2ccccc2N=C(c2ccccc2)C1Br (configuration not stated) | 12 | 3 | 2 | 0 | 1
Cc1cc(NC(=O)CSCC(=O)Nc2cc(Cl)ccc2N2CCN(C)CC2)no1 | 5 | 5 | 0 | -4 | 28*
SMILES | TDP2 absorb | Rin1-Abl PPI inh | MBD2 DNA inh | LEDGF integ inh | UHRF1 MBD2 ctr
COC(=O)C1SCC2C(=O)N(Cc3cccc(C)c3)CC(=O)N21 (configuration not stated) | 7 | 0 | -3 | -1 | -1
C=C(C)c1cccc(C(C)(C)NC(=O)N2CCN(CC)CC2)c1 | 4 | 5 | -4 | -2 | 1
O=C(CSc1nnc(SCc2cccc3ccccc23)s1)Nc1ccccc1-c1ccccc1 | 17 | x | -4 | -1 | -1
O=C(OCCN1CCN(C2CN(Cc3cn(Cc4ccccc4F)nn3)S(=O)(=O)C2)CC1)c1cc2ccccc2o1 (configuration not stated) | -1 | x | 12 | 2 | 14
O=C(NC1CCCCC1)C(c1ccc(Cl)cc1)N(C(=O)c1cnccn1)c1ccc2c(c1)OCO2 (configuration not stated) | 0 | 0 | 11 | -1 | 22*
Cc1ccc(-c2cnc(NC(=O)c3cccc(Br)c3)s2)c(C)c1 | 6 | 1 | 13 | -2 | 26*
N#Cc1ccc(-c2csc(NC3=NCCCCC3)n2)cc1 | 5 | 2 | 3 | 1 | 39*
CCOC(=O)C1CCN(C(=O)CCCn2nc(CC)n3c(cc4occc43)c2=O)CC1 | 4 | 0 | 1 | -6 | 1
COc1cc2c(cc1OC)C(C(N)=O)NCC2 (configuration not stated) | 4 | 2 | 0 | -3 | 0
CC(C)c1ccc(S(=O)(=O)/N=C2\C=C(NS(=O)(=O)c3ccccc3)C(=O)c3ccccc32)cc1 | 25* | -4 | -16 | 25* | -4
C=C(C)Cn1c(N2CCN(c3ccc(OC)cc3)CC2)nc2c1c(=O)n(C)c(=O)n2C | 16 | 6 | 4 | -3 | -1
CC(C)(C)Cc1c(-c2ccccc2)nc2ccc(Cl)cn12 | 3 | -1 | 9 | -4 | 21*
CCN(CC)c1ccc(-c2nnc(SCC(=O)N(CCOC)c3c(N)n(CC(C)C)c(=O)[nH]c3=O)o2)cc1 | 1 | -3 | 1 | -1 | 80*
Cc1ccc(-c2nnc(SCC(=O)c3ccc(O)c(O)c3)n2-c2ccc(Cl)cc2)cc1 | -6 | x | -7 | 1 | 5
O=C(Nc1ccc(F)cc1)c1cccc2c1C(=O)N(CC1CCCO1)C2 (configuration not stated) | -3 | 1 | -3 | 0 | 0
Cc1ccc(-c2c[n+](CC(=O)Nc3ccc(C)cc3C)c3n2CCC3)cc1 | -5 | -2 | 0 | -4 | 37*
Cc1cc(NC(=O)c2ccccc2F)nc2c1c(=O)oc1ccccc12 | 1 | 0 | 1 | 1 | 22*
C[C@H]1Cn2cnc(C(=O)N(C)Cc3ccccc3)c2C(=O)N1 | 6 | x | -6 | 2 | -1
COc1c2c(cc3ccc(=O)oc13)CCO2 | 12 | -3 | -5 | 4 | 49*
